Screening results (PubChem)
NALP1 yeast inh: blocks the NALP1 inflammasome reconstituted in yeast. AID 2071. inhibition, % at 10 µM. S. cerevisiae NALP1/ASC/caspase-1 growth, X-gal OD620, 72 h. 280,000 tested, 0.61% active; in the data active = inhibition mostly above about 24%, no sharp cut-off; inactive = mostly below about 32%
Lmaj promast: reduces viability of Leishmania major promastigotes. resazurin fluorescence viability. inhibition, % at 10 µM. 200,000 tested, 9% active. AID 1063; in the data active = inhibition above about 50%;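 also: promastigotes grown with compound for 44 hours at 28 °C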
T cruzi inh: T. cruzi replication inhibition | T. cruzi beta-gal in NIH3T3, luminescence, 90 h | inhibition, % (concentration not given with the values) | 300,000 tested, 1.4% active;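 active = mean inhibition across valid replicates above about 55%, limit read from the data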;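 also: signal also drops with host cell toxicity which is not excluded here; higher percent means less beta-gal luminescence so fewer parasites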
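System: NIH/3T3 fibroblasts plus reporter T. cruzi. Medium: DMEM plus 2% FBS. Probe or stimulus: 5000 reporter trypomastigotes per well. Compound: single 50 nL compound addition per well in DMSO. Incubation: co-culture of at least 90 h after 3 h attachment. Detection: GalScreen β-gal luminescence, detergent lysis, 60 min. Evaluation: parasite load inhibition, %.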
NALP3 yeast inh: NALP3 inhibition in yeast; Yeast reconstituted NLRP3/ASC/caspase-1, beta-gal luminescence, 24 h; inhibition, % at 10 µM; 330,000 tested, 0.39% active;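 active = inhibition of 50% or more; inactive = inhibition below 50%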
Calb FLC: affects C. albicans growth with fluconazole. AID 1979. growth inhibition, % (test concentration not listed). 300,000 tested, 0.57% active. C. albicans CaCi-2 + fluconazole, Alamar Blue growth, 48 h;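 active = growth inhibition above about 58% in most replicates, limit read from the data, passing the limit was not always enough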;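 also: all wells also contain fluconazole at 8 µg/ml as a sub-toxic cotreatment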
PolyA inhibitor: blocks polyadenylation in yeast reporter cells; S. cerevisiae SKY197-pL101 polyadenylation reporter, beta-gal luminescence; efflux-impaired pdr1/pdr3 knockout yeast; score 100 = 6 SD above DMSO; activity score, % at 12 µM; 300,000 tested, 0.02% active;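 active = lowest replicate activity score at least 50, where 100 means six control SD above control mean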;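 also: yeast exposed to compound for 9 h at 30 °C; higher score means more reporter readthrough which indicates perturbed polyadenylation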
A number is an active result; - = inactive; ? = inconclusive; . = no result given. The full list was thinned out, with hits kept by preference.

SMILES	NALP1 yeast inh	Lmaj promast	T cruzi inh	NALP3 yeast inh	Calb FLC	PolyA inhibitor
C[C@H](CO)N1C[C@H](C)[C@@H](CN(C)C(=O)NC2CCCCC2)Oc2ccc(NC(=O)CCC(F)(F)F)cc2C1=O	.	.	.	-	.	.
O=S1(=O)N=C(N2CCOCC2)c2ccccc21	-	-	-	-	-	-
CCN(C(=O)CSc1cccc[n+]1[O-])C1CCCCC1	.	.	.	-	.	.
Cc1cc(Br)cc2c(C(=O)Nc3c(C)n(C)n(-c4ccccc4)c3=O)cc(-c3cccs3)nc12	-	69.4	-	-	-	-
COc1ccc(C)cc1NC(=O)CN1CCN(c2ccccc2F)CC1	-	-	.	-	.	.
CCc1ccc(NC(=O)c2cnc(N3CCN(c4ccccn4)CC3)c3ccccc23)cc1	-	82.1	60.3	-	-	-
Nn1c(Cc2cccc3ccccc23)nnc1SCCOc1ccc(F)cc1	-	-	-	-	-	-
Cc1ccc(-c2nc(-c3ccncc3)no2)cc1C	-	.	-	-	-	-
COc1ccccc1CNC(=O)c1cccc2c1C(=O)N(Cc1cccnc1)C2	-	-	-	-	-	-
CN1/C(=C\C(=O)COC(=O)c2ccc([N+](=O)[O-])o2)C(C)(C)c2ccccc21	-	81	-	-	-	-
COc1ccc(NC(=O)c2cccc(S(=O)(=O)N3CCc4ccccc43)c2)cn1	-	94.1	-	-	-	-
Cc1cc(C)n(C(=O)c2ccc([N+](=O)[O-])cc2Cl)n1	-	.	-	-	-	-
Cc1cc(C)n2cc(CSc3ncn[nH]3)nc2n1	-	-	-	-	-	-
C/C(=N\Nc1cc(N2CCCCC2)nc(C)n1)c1ccc(Br)cc1	-	.	72	-	-	-
CN1CCN(c2ccc(S(=O)(=O)N3CCCCC3)cc2[N+](=O)[O-])CC1	-	-	68.0	-	-	-
COc1ccc(NC(=S)N2CCN(C/C=C/c3ccccc3)CC2)c(OC)c1	-	-	-	-	-	-
COC(=O)NC(NC(=S)Nc1ccc([N+](=O)[O-])cc1)C(Cl)(Cl)Cl (stereo not given)	-	99.1	-	-	-	-
COc1ccc(OC)c(S(=O)(=O)N2CCC(C(=O)Nc3cccc(C)c3)CC2)c1	-	100	-	-	-	-
Cc1cccc(N2N=C(C(=O)N3Cc4ccccc4CC3C(N)=O)CCC2=O)c1 (stereo not given)	.	.	.	-	.	.
O=C(CSc1nccc(=O)[nH]1)Nc1ccc(F)c([N+](=O)[O-])c1	-	50.5	-	-	-	-
Cc1cccc(NCc2ccc(O)c3ncccc23)c1C	-	-	-	-	104	-
COc1ccc(N2CCN(CCCNC(=O)C3CCC(CNc4nc(=S)[nH]c5ccccc45)CC3)CC2)cc1 (stereo not given)	-	86	-	-	-	-
Cc1cc(NC(=O)CSc2nnc(-c3ccc(S(=O)(=O)N4CCCC4)cc3)n2C)no1	-	-	-	-	-	-
COc1cccc(/C=N/NC(=O)c2ccc3nc[nH]c3c2)c1O	-	.	-	-	-	-
CCOC(=O)N1CCC(n2c(SCC(=O)N3CCC(C)CC3)nc3ccccc3c2=O)CC1	-	-	-	-	-	-
SMILES	NALP1 yeast inh	Lmaj promast	T cruzi inh	NALP3 yeast inh	Calb FLC	PolyA inhibitor
O=C1CN(C(=O)/C=C/c2ccc(Cl)cc2Cl)CCN1	-	-	-	-	-	-
COc1ccc(C2SCCN2C(=S)Nc2ccc(Cl)cc2)cc1 (stereo not given)	-	-	-	-	-	-
O=C1c2ccccc2C(=O)N1CCCCN(C(=O)c1cccc([N+](=O)[O-])c1)c1ccc(Cl)cc1	-	54	-	-	-	-
Cc1cc(C[n+]2cc(Br)ccc2N)c2ncccc2c1	.	.	-	-	-	-
COC(=O)c1cc(S(=O)(=O)N2CCN(c3ccc([N+](=O)[O-])cc3)CC2)c[nH]1	-	.	-	-	-	-
O=S(=O)(c1ccc(SCCOc2cccc(Br)c2)nc1)N1CCCC1	.	.	.	-	.	.
COCCNC(=O)C(=O)NCC1OCCN1S(=O)(=O)c1ccc(F)cc1 (stereo not given)	-	.	-	-	-	-
COC(=O)C1=CN(C2CC2)C=C(C(=O)OC)C1c1ccc(C(F)(F)F)cc1	-	88.3	-	-	-	-
c1ccc(CCNc2ncnc3ccccc23)cc1	-	-	-	-	94	-
Cc1nc(SCC(=O)c2ccc(F)c(F)c2)[nH]c(=O)c1Oc1ccc(Cl)cc1	-	.	-	-	-	-
CCN1c2ccccc2-c2nc3ccccc3n2C1c1cccs1 (stereo not given)	-	96	-	-	-	-
Cc1ccc(C(=O)c2ccccc2C(=O)OCC(=O)N2C(C)CCCC2C)cc1 (stereo not given)	.	.	.	-	.	.
Cn1c(O)c(/C=N/NC(=O)c2cc3ccccc3cc2O)c2ccccc21	-	.	-	-	83	-
C=CCn1c(COc2ccc(F)cc2)nnc1SCC(=O)NC1CC1	.	.	-	-	-	-
Cc1cccc(C)c1NC(=O)C(C)N1CCCC1 (stereo not given)	-	.	-	-	-	-
CSCC[C@H](NC(=O)[C@H](Cc1ccccc1)n1c(=O)[nH]c2ccccc2c1=O)C(=O)N1CCC(C(=O)O)CC1	-	.	-	-	-	-
CCS(=O)(=O)c1ccc2oc(SCC(=O)N3CCCCC3)nc2c1	-	-	-	-	-	-
Cc1ccc(OCCCn2ccnc2)c(Br)c1	-	.	-	-	-	-
CCc1nnc(NC(=O)CSc2nnc(-c3ccc(NS(=O)(=O)c4ccccc4)cc3)o2)s1	-	-	-	-	-	-
COc1cc(C(=O)CCN2CCC(c3ccccc3)C2)cc(OC)c1OC (stereo not given)	-	81.2	-	-	-	-
CC(C)CNC(=O)[C@@H]1CSC2c3ccccc3C(=O)N21 (stereo not given in full)	-	.	-	-	-	-
O=C(CSc1cccc[n+]1[O-])Nc1ccccc1C(F)(F)F	.	.	.	-	.	.
N/C(Cc1cccc2ccccc12)=N\OC(=O)c1cccs1	-	58	-	-	-	-
Clc1ccc(OCCN2CCN(c3ncnc4sccc34)CC2)cc1	-	-	-	-	99.7	.
Cc1ccc(OCC(O)Cn2c(=N)n(CCN3CCCCC3)c3ccccc32)cc1 (stereo not given)	-	100.4	73.4	-	-	-
SMILES	NALP1 yeast inh	Lmaj promast	T cruzi inh	NALP3 yeast inh	Calb FLC	PolyA inhibitor
Cc1cc(C=O)c(C)n1-c1ccc(N2CCOCC2)cc1	-	-	-	-	-	-
Cc1ccc(CN2CCC(c3cc(-c4cccs4)n[nH]3)CC2)cc1	-	94	?	-	-	-
CC1(NC(=O)CCNC(=O)c2ccc(C(C)(C)C)cc2)CCS(=O)(=O)C1 (stereo not given)	.	.	.	-	.	.
COc1ccc(NC(=O)c2ccc([N+](=O)[O-])s2)c([N+](=O)[O-])c1	-	-	64	-	-	-
CC(NCc1ccncc1)C12CC3CC(CC(C3)C1)C2 (stereo not given)	-	68.5	62.6	-	-	-
COc1cccc(OCCNC(=O)c2cc([N+](=O)[O-])cc([N+](=O)[O-])c2)c1	-	83	61	-	-	-
O=C(Nc1ccccc1)N1CCC(c2ccccc2)C1 (stereo not given)	-	-	-	-	-	-
Cc1cc(C)cc(NC(=O)CSc2ccc(-c3cccs3)nn2)c1	-	72	-	-	-	-
COc1ccc([N+](=O)[O-])cc1NC(=O)CSCc1cc(C)cc(C)c1	-	-	-	-	-	-
